Reference: ChEMBL document CHEMBL4406821, “Novel dual inhibitors targeting CDK4 and VEGFR2 synergistically suppressed cancer progression and angiogenesis” (Eur J Med Chem, 2019)
Calls of active or inactive are those of the source. The calls are words filed in the database; no cut-off is given here.

Tests used:
[1] = molecular target: T1, Vascular endothelial growth factor receptor 2 (Homo sapiens, UniProt P35968); assay: Inhibition of recombinant human VEGFR2 (790 to end residues) using myelin ba as substrate at 1 uM incubated for 40 mins by [gamma-33P]-ATP based radiometric assay relative to control
Method in brief: (§1)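 Kinase panel profiling at 1 μM performed by Eurofins KinaseProfiler; percent inhibition reported as mean of two independent experiments.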

HeLa = assay: Antiproliferative activity against human HeLa cells assessed as reduction in cell viability measured after 72 hrs by CCK8 assay; format: functional, cell-based
Method in brief: (§2)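 Cells were seeded at 3×10³ cells/well and exposed to a range of concentrations or vehicle for 72 h. Viability was read by CCK-8 at 450 nm, with DMSO as blank and five replicates per sample. IC50 was calculated from the dose-response.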

T47D = assay: Antiproliferative activity against human T47D cells assessed as reduction in cell viability measured after 72 hrs by CCK8 assay; format: functional, cell-based; method in brief: as §2
SiHa = assay: Antiproliferative activity against human SiHa cells assessed as reduction in cell viability measured after 72 hrs by CCK8 assay; format: functional, cell-based; method in brief: as §2
MDA-MB-231 [2] = assay: Antiproliferative activity against human MDA-MB-231 cells assessed as reduction in cell viability measured after 72 hrs by CCK8 assay; format: functional, cell-based; settings: MDA-MB-231, 72 h; method in brief: as §2
HUVEC [3] = assay: Antiproliferative activity against HUVEC cells assessed as reduction in cell viability measured after 72 hrs by CCK8 assay; format: functional, cell-based; settings: Homo sapiens; method in brief: as §2
HUVEC [4] = assay: Antiangiogenic activity against HUVEC cells assessed as reduction in tube formation at 20 to 40 nM incubated for 6 hrs by light microscopy; format: functional, cell-based; settings: Homo sapiens
Method in brief: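 HUVECs, 4×10⁴ cells/well, were seeded on Matrigel that had been solidified at 37°C for 30 min. Cells were treated with compound or vehicle at 37°C for 6 h. Three random fields were counted and photographed under a light microscope.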

[5] = molecular target: T1, Vascular endothelial growth factor receptor 2; assay: Inhibition of VEGFR2 in HUVEC cells assessed as reduction in Akt phosphorylation at 20 to 40 nM incubated for 48 hrs by Western blot analysis; format: cell-based
Method in brief: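 HUVECs were maintained in 1640 medium with 10% FBS. They were treated with graded concentrations for 48 h, PBS-washed and lysed in RIPA buffer. Immunoblots were probed for total and phospho VEGFR2, STAT3, Akt, Erk1 and Src, each at 1:1000. β-actin served as loading control.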

[6] = Toxicity in NOD/SCID BALB/c mouse xenografted with human SiHa cells assessed as toxic effects in lungs at 40 mg/kg, po administered for 48 hrs by hematoxylin and eosin staining method; format: organism-based; settings: in vivo
[7] = molecular target: Serine/threonine-protein kinase Chk1 (Homo sapiens) (UniProt O14757); assay: Inhibition of recombinant full length human CHK1 at 1 uM using KKKVSRSGLYRSP as substrate incubated for 40 mins in presence of [gamma-33P]-ATP by scintillation counting method relative to control; method in brief: as §1
[8] = molecular target: Ephrin type-A receptor 5 (Homo sapiens) (UniProt P54756); assay: Inhibition of recombinant human EPhA5 (655 to 956 residues) at 1 uM using poly(Glu, Tyr) 4:1 as substrate incubated for 40 mins in presence of [gamma-33P]-ATP by scintillation counting method relative to control
[9] = molecular target: Ephrin type-B receptor 2 (Homo sapiens) (UniProt P29323); assay: Inhibition of recombinant human EPhB2 (560 to end residues) at 1 uM using poly(Glu, Tyr) 4:1 as substrate incubated for 40 mins in presence of [gamma-33P]-ATP by scintillation counting method relative to control
[10] = tested on: Macrophage colony-stimulating factor 1 receptor (Homo sapiens), P07333 [Y969C]; assay: Inhibition of recombinant human FMS Y969C mutant (538 to end residues) at 1 uM using EEEEYEEEEEEYY as substrate incubated for 40 mins in presence of [gamma-33P]-ATP by scintillation counting method relative to control
[11] = molecular target: Mitogen-activated protein kinase kinase kinase 11 (Homo sapiens) (UniProt Q16584); assay: Inhibition of recombinant human MLK3 at 1 uM incubated for 40 mins in presence of [gamma-33P]-ATP by scintillation counting method relative to control
[12] = molecular target: MAP kinase-activated protein kinase 5 (Homo sapiens) (UniProt Q8IW41); assay: Inhibition of recombinant human full length PRAK at 1 uM using KKLRRTLSVA as substrate incubated for 40 mins in presence of [gamma-33P]-ATP by scintillation counting method relative to control
[13] = molecular target: Protein kinase C delta type (Homo sapiens) (UniProt Q05655); assay: Inhibition of recombinant human PKCdelta (2 to end residues) at 1 uM using ERMRPRKRQGSVRRRV as substrate incubated for 40 mins in presence of [gamma-33P]-ATP by scintillation counting method relative to control
[14] = molecular target: Ribosomal protein S6 kinase alpha-3 (Homo sapiens) (UniProt P51812); assay: Inhibition of recombinant human RSK2 (2 to end residues) at 1 uM using KKKNRTLSVA as substrate incubated for 40 mins in presence of [gamma-33P]-ATP by scintillation counting method relative to control
[15] = molecular target: Ribosomal protein S6 kinase alpha-2 (Homo sapiens) (UniProt Q15349); assay: Inhibition of recombinant human full length RSK3 at 1 uM using KKKNRTLSVA as substrate incubated for 40 mins in presence of [gamma-33P]-ATP by scintillation counting method relative to control
[16] = molecular target: Serine/threonine-protein kinase 25 (Homo sapiens) (UniProt O00506); assay: Inhibition of recombinant human STK25 (1 to 308 residues) at 1 uM using RLGRDKYKTLRQIRQ as substrate incubated for 40 mins in presence of [gamma-33P]-ATP by scintillation counting method relative to control
[17] = molecular target: Serine/threonine-protein kinase VRK2 (Homo sapiens) (UniProt Q86Y07); assay: Inhibition of recombinant human VRK2 (1 to 336 residues) at 1 uM using casein as substrate incubated for 40 mins in presence of [gamma-33P]-ATP by scintillation counting method relative to control
Method in brief: (§3)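 Tested at a single 1 uM in an outsourced commercial kinase-profiling panel, read as percent inhibition. Each value is the mean of two independent experiments.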

[18] = molecular target: Fibroblast growth factor receptor 3 (Homo sapiens) (UniProt P22607); assay: Inhibition of recombinant human FGFR3 (447 to 761 residues) at 1 uM using poly(Glu, Tyr) 4:1 as substrate incubated for 40 mins in presence of [gamma-33P]-ATP by scintillation counting method relative to control; method in brief: as §3
[19] = molecular target: SRSF protein kinase 1 (Homo sapiens) (UniProt Q96SB4); assay: Inhibition of recombinant human SRPK1 (2 to end residues) at 1 uM using RSRSRSRSRSRSRSR as substrate incubated for 40 mins in presence of [gamma-33P]-ATP by scintillation counting method relative to control
MDA-MB-231 [20] = assay: Induction of apoptosis in human MDA-MB-231 cells assessed as decrease in Bcl2 expression at 20 to 40 nM incubated for 48 hrs by Western blot analysis; format: functional, cell-based
Method in brief: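 Cells were treated for 48 h, washed three times with PBS, and lysed in RIPA buffer. Immunoblots used anti-Rb, anti-phospho-Rb, anti-Ki67 and anti-Bcl-2 (each 1:1000), with β-actin as loading control.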

T1 sequence (P35968 whole entry): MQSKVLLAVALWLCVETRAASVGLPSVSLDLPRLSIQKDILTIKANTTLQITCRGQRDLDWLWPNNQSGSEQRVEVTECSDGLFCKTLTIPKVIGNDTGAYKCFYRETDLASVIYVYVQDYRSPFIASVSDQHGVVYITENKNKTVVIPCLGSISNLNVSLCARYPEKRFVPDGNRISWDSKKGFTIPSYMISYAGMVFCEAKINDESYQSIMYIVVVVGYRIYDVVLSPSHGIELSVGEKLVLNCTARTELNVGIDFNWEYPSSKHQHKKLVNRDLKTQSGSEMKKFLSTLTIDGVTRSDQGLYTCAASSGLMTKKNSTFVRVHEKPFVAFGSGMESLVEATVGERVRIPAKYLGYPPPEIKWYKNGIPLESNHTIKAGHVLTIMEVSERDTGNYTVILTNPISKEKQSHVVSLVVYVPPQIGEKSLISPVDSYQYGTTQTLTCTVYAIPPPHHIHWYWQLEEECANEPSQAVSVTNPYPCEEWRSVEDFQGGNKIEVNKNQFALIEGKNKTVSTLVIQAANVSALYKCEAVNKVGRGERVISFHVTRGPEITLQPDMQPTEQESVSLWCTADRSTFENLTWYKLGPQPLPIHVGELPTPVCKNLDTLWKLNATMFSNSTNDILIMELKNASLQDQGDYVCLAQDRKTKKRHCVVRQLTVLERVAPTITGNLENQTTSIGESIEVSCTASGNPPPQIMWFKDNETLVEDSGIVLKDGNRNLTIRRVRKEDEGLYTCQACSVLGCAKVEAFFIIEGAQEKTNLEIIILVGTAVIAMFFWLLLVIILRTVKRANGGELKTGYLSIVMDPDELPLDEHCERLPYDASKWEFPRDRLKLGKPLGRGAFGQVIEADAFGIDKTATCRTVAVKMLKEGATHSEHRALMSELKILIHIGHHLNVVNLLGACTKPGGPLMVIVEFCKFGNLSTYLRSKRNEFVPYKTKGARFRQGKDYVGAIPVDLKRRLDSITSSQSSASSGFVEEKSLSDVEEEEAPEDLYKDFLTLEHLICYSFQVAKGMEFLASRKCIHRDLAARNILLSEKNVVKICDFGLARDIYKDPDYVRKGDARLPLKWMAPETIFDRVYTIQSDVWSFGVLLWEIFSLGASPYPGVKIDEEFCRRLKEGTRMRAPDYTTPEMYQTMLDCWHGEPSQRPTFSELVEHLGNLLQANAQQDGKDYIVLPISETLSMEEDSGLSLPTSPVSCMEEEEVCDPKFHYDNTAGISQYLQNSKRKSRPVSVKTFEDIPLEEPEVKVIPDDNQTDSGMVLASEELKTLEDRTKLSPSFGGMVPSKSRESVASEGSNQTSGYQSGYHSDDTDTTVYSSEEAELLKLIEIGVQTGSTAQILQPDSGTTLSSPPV
Ribosomal protein S6 kinase alpha-2 (Homo sapiens), sequence (Q15349 whole entry, the tested form may be a part): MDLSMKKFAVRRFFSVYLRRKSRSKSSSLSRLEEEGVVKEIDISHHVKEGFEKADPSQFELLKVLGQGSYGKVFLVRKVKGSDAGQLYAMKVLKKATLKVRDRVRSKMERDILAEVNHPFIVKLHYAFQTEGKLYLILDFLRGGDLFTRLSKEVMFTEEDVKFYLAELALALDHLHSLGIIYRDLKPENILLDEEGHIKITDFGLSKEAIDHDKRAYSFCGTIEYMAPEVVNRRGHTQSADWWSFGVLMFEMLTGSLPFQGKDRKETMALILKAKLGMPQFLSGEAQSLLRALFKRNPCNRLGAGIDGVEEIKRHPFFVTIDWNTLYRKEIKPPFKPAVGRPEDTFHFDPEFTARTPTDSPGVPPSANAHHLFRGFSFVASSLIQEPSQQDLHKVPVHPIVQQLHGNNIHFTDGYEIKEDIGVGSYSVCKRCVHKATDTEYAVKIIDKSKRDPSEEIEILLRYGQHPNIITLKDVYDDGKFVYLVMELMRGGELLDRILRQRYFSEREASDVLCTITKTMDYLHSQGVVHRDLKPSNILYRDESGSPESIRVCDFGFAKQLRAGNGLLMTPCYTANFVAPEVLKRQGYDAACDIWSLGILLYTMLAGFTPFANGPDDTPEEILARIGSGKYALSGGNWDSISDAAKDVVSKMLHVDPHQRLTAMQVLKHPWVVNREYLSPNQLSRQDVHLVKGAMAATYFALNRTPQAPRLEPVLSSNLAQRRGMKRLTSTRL
Mitogen-activated protein kinase kinase kinase 11 (Homo sapiens), sequence (Q16584 whole entry, looked up): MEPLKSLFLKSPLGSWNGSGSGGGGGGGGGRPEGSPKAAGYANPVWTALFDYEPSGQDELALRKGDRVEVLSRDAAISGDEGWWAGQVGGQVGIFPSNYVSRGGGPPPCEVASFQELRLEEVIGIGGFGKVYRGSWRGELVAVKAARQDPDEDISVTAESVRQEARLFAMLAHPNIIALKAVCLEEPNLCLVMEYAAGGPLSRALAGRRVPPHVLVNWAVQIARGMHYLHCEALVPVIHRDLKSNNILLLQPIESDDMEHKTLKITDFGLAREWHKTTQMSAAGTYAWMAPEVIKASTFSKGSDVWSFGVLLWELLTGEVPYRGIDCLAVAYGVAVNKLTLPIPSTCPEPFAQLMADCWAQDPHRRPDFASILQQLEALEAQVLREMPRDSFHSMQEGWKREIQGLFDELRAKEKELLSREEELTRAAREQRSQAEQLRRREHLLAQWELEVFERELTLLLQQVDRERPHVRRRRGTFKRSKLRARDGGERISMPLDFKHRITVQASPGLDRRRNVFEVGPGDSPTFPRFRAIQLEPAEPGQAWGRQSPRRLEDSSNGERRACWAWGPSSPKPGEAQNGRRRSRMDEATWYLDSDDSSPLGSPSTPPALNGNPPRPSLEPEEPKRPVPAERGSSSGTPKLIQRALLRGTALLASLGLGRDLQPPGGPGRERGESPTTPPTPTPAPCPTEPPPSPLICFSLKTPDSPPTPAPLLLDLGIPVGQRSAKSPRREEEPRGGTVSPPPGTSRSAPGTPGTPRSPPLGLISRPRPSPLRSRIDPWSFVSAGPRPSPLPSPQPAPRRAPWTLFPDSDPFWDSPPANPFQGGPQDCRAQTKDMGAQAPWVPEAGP
Ephrin type-B receptor 2 (Homo sapiens), sequence (P29323 whole entry): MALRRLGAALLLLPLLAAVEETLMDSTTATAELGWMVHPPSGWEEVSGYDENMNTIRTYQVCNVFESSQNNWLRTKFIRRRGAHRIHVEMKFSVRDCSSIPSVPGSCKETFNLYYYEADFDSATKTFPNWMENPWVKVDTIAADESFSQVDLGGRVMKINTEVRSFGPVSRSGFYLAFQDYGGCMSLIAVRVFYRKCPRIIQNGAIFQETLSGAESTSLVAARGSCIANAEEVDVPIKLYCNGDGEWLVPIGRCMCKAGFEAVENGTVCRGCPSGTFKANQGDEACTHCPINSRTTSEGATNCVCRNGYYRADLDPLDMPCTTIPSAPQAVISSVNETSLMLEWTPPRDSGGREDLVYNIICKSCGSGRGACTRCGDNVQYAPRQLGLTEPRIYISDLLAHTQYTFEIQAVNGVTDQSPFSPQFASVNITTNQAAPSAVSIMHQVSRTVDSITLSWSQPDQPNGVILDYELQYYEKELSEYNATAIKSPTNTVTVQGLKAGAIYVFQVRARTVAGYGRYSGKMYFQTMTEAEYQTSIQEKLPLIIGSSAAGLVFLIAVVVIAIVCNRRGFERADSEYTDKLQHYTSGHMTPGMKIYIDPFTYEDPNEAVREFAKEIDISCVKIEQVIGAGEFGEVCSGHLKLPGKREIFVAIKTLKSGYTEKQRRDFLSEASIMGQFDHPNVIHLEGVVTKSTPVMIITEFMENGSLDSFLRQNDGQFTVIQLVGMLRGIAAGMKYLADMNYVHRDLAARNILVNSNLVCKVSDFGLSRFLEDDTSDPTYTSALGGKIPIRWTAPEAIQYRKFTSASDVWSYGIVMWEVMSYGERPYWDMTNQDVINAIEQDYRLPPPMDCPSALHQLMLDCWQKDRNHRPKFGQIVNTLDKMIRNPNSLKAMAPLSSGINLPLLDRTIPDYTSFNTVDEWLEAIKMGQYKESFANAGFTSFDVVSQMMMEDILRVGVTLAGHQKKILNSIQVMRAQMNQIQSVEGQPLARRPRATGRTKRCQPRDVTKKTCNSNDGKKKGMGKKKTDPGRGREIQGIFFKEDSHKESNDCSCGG
SRSF protein kinase 1 (Homo sapiens), sequence (Q96SB4 whole entry): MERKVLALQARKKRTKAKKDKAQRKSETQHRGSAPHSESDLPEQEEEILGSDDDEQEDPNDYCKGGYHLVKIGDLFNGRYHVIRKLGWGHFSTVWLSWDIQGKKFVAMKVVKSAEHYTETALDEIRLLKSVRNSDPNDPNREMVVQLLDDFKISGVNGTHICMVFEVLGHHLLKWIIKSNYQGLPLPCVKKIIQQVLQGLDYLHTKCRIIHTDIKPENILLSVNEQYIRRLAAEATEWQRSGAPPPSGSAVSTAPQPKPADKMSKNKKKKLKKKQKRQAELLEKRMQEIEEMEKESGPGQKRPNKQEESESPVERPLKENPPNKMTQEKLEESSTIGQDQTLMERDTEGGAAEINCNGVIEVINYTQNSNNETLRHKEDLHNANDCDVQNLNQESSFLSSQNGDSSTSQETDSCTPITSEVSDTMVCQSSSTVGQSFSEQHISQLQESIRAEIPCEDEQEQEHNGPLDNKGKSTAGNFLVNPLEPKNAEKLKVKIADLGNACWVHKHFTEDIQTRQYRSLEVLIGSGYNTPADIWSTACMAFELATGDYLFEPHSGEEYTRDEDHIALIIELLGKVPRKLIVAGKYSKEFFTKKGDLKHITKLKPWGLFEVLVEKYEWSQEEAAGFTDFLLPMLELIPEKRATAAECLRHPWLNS
Serine/threonine-protein kinase 25 (Homo sapiens), sequence (O00506 whole entry, looked up, the tested form may be a part): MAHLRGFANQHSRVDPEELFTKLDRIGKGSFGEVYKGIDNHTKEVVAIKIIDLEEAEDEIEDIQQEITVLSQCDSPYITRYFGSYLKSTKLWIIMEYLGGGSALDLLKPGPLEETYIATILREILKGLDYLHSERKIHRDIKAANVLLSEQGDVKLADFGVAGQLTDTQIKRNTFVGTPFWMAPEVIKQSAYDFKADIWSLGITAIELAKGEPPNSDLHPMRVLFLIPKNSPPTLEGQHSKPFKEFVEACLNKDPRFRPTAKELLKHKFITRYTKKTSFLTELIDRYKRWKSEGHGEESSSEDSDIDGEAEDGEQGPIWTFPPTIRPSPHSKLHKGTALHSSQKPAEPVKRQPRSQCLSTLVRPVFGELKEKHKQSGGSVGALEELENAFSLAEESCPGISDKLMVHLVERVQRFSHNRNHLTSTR

Structure (SMILES): Cc1ccc(NC(=O)C2(C(=O)Nc3ccc(Nc4ncc(F)c(-c5cc(F)c6nc(C)n(C(C)C)c6c5)n4)cc3)CC2)cc1
- inhibition [1]: 95%
- IC50 (HeLa): 71.5 to 72 nM
- IC50 (T47D): 16 to 16.4 nM
- IC50 (SiHa): 50 nM
- IC50 (MDA-MB-231 [2]): 38 nM
- IC50 (HUVEC [3]): 36 nM
- inhibition (HUVEC [4]): Active
- inhibition [5]: Active
- Activity [6]: Non-Toxic
- inhibition [7]: 28%
- inhibition [8]: 33%
- inhibition [9]: 23%
- inhibition [10]: 73%
- inhibition [11]: -2%
- inhibition [12]: 1%
- inhibition [13]: 29%
- inhibition [14]: 19%
- inhibition [15]: 26%
- inhibition [16]: 26%
- inhibition [17]: 0%
- inhibition [18]: 0%
- inhibition [19]: 21%
- Activity (MDA-MB-231 [20]): Active

Structure (SMILES): COc1cc2nccc(Oc3ccc(NC(=O)C4(C(=O)Nc5ccc(F)cc5)CC4)cc3)c2cc1OC [CABOZANTINIB]
- inhibition [1]: 101%
- IC50 (HeLa): > 10000 nM
- IC50 (T47D): 4790 nM
- IC50 (SiHa): 7940 nM
- IC50 (MDA-MB-231 [2]): 5080 nM
- IC50 (HUVEC [3]): 7670 nM
- inhibition (HUVEC [4]): Active
